# Active and inactive are the calls of the source. The calls are words filed in the database; no cut-off is given here.
# How the values were obtained:
# [1] = target: T1, Caspase-1 (Homo sapiens, UniProt P29466); test: Inhibition of human recombinant caspase-1 using AC-WEHD-AMC as substrate at Km after 20 mins by fluorescence assay
# T1 sequence (P29466 whole entry): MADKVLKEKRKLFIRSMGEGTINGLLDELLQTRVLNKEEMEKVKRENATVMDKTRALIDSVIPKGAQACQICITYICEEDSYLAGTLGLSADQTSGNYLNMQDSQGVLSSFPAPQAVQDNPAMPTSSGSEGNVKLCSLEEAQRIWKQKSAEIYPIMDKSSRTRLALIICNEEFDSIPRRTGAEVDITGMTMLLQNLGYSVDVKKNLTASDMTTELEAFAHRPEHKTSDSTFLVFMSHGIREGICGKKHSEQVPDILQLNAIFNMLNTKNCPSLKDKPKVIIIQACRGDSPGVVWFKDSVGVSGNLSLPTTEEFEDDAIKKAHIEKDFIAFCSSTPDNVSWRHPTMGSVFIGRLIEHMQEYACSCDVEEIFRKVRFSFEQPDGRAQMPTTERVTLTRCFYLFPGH
# [2] = target: T1, Caspase-1; test: Inhibition of human recombinant caspase-1 using AC-WEHD-AMC as substrate at 20 times Km after 20 mins by fluorescence assay
# Outline: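 Human recombinant caspase-1 in pH 7.4 HEPES buffer (100 mM NaCl, 0.1% CHAPS, 1 mM EDTA, 10% glycerol, 10 mM DTT) with Ac-WEHD-AMC at 200 μM final. Compounds tested at 10 000–0.04 nM in 1% DMSO. Enzyme level is set to convert under 20% of substrate in 20 min at room temperature. Free AMC read at ex 340/em 450 nm; IC50 from a four-parameter logistic fit.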
# [3] = Lipophilicity, log D of the compound at pH 6.5 by chromatographic method; type: physicochemical; conditions: buffer
# Outline: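 Chromatographic lipophilicity at pH 6.5, converted to ChromLogD = CHI × 0.0857 − 2.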
# [4] = Solubility of the compound in PG/EtOH solution; type: physicochemical
# [5] = Aqueous solubility of the compound in pH 7.4 buffered water after 24 hrs; type: physicochemical
# Outline: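 Semi-thermodynamic protocol: a mixture made from a 10 mM DMSO stock is diluted into pH 7.4 buffered water and stirred 24 h before the concentration is measured.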
# [6] = target: T1, Caspase-1; test: Inhibition of caspase-1 in human THP1 cells assessed as decrease in LPS-induced IL-1beta secretion after overnight incubation by sandwich immunoassay; type: cell-based
# [7] = Chemical stability in 96% ethanol assessed as parent compound recovery at 23 degC after 3 months; type: physicochemical; conditions: read-out: Drug recovery
# Outline: (§1)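 Compounds bearing the aspartyl aldehyde warhead are held in 96% ethanol at 23 °C and assayed as percent of parent compound recovered. Readings taken after 4 weeks are projected to 12 weeks with best-fit kinetic-order equations. Tautomers and potential stereoisomers are counted as parent.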
# [8] = Intrinsic clearance in human epidermal keratinocyte S9 fraction assessed per mg of protein; type: ADME
# [9] = Intrinsic clearance in NHEK cells assessed per 10^6 cells; type: ADME, cell-based; conditions: human
# [10] = Phototoxicity in NHEK assessed as decrease in cell viability after 24 hrs in presence of UV light by neutral red uptake assay; conditions: human
# Outline: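 Keratinocyte neutral red uptake assay adapted from the OECD 432 3T3 NRU test. Cells are irradiated with a simulated daily UV dose of 6 J/cm², and viability is read after 24 h exposure to compound.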
# [11] = target: T2, Caspase-1 (Homo sapiens) (UniProt P29466); test: Reversible inhibition of human recombinant caspase-1 using AC-WEHD-AMC as substrate at 10 times IC50 preincubated for 1 hr followed by 100 fold dilution with substrate measured for 2 hrs by fluorescence assay
# T2 sequence (whole entry): T1 sequence (P29466 whole entry)
# Outline: (§2)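 Jump dilution using the caspase-1 assay reagents. A 100X enzyme solution is preincubated 1 h with inhibitor at its IC90 (1% DMSO), then diluted 100-fold into Ac-WEHD-AMC at Km. AMC formation is recorded continuously for 2 h. The progress-curve slope is normalized to the DMSO control: about 90% indicates reversible, about 10% pseudo-irreversible.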
# [12] = target: T2, Caspase-1 (Homo sapiens); test: Pseudoirreversible inhibition of human recombinant caspase-1 using AC-WEHD-AMC as substrate at 10 times IC50 preincubated for 1 hr followed by 100 fold dilution with substrate measured for 2 hrs by fluorescence assay; outline: as §2
# [13] = Chemical stability in 96% ethanol assessed as parent compound recovery at 23 degC after 84 days; type: physicochemical; conditions: read-out: Drug recovery; outline: as §1
Structure (SMILES),IC50 ([1]; read-out: pIC50 (converted)) [nM],IC50 [2] [nM],chromatographic logD [3],solubility at 24 h [5] [µM],IC50 [6] [nM],further results
CC(C)N(NC(=O)c1ccc2ccccc2c1)C(=O)C1CCC[C@H]1C(=O)N[C@H]1CC(=O)OC1O (some centres undefined),251 to 10000,1580 to 10000,–,–,–,–
CC(C)n1cc(NC(=O)c2ccc(Nc3cnc4ccccc4n3)cc2)c(=O)n(C2(C(=O)N[C@H]3CC(=O)OC3O)CC2)c1=O (some centres undefined),–,–,2.4,87,27,IC50 ([1]; read-out: IC50): 4.7 nM; solubility [4]: 25000 µM
CCC(C(=O)N[C@H]1CC(=O)OC1O)n1c(=O)c(NC(=O)c2ccc(Nc3ccc4ccccc4c3)cc2C)cn(C(C)C)c1=O (some centres undefined),–,–,4,–,76,remaining at 2191.5 h [7]: 72%
CCC(C(=O)N[C@H]1CC(=O)OC1O)n1c(=O)c(NC(=O)c2ncc(Nc3ccc4ccccc4c3)cc2C)cn(C(C)C)c1=O (some centres undefined),–,–,4.5,2,200,solubility [4]: 49000 µM; remaining at 2191.5 h [7]: 100%; CL [8]: 2 uL/min/mg protein; CL [9]: 7.7 uL/min/10^6 cells; Activity [10]: Toxic
CC(C)N(NC(=O)c1ccc2ccccc2c1)C(=O)C1CCCC[C@H]1C(=O)N[C@H]1CC(=O)OC1O (some centres undefined),251 to 10000,1580 to 10000,–,–,–,–
CC(C)n1cc(NC(=O)c2ccc(Nc3cnc4ccccc4n3)cc2)c(=O)n(C(C)C(=O)N[C@H]2CC(=O)OC2O)c1=O (some centres undefined),–,–,2.4,86,50,IC50 ([1]; read-out: IC50): 5.6 nM; solubility [4]: 11000 µM
CC(C(=O)N[C@H]1CC(=O)OC1O)n1c(=O)c(NC(=O)c2ccc(Nc3cnc4ccccc4n3)cc2)cn(C)c1=O (some centres undefined),–,31.6,1.9,96,48,IC50 ([1]; read-out: IC50): 5.6 nM; solubility [4]: 890 µM
CC(C)n1cc(NC(=O)c2ccc(Nc3cnc4ccccc4n3)cc2)c(=O)n(CC(=O)N[C@H]2CC(=O)OC2O)c1=O (some centres undefined),–,–,2.3,8.3,53,IC50 ([1]; read-out: IC50): 3 nM; solubility [4]: 5200 µM
CC(C)N(NC(=O)c1cccc(Oc2ccccc2)c1)C(=O)[C@@H]1CCCC[C@H]1C(=O)N[C@H]1CC(=O)OC1O (some centres undefined),–,–,–,–,–,reversible inhibition call (jump dilution) [11]: Active
C[C@@H](C(=O)N[C@H]1CC(=O)OC1O)N1C(=O)CC(NC(=O)c2ccc3ccccc3c2)C1=O (some centres undefined),1000 to 10000,1260 to 10000,–,–,–,–
CC(C)N(NC(=O)c1ccc2ccccc2c1)C(=O)C1CNC[C@H]1C(=O)N[C@H]1CC(=O)OC1O (some centres undefined),251 to 10000,1580 to 10000,–,–,–,–
Cc1cnc(Nc2ccc(C(=O)Nc3cn(C)c(=O)n(C(C)C(=O)N[C@H]4CC(=O)OC4O)c3=O)cc2)cn1 (some centres undefined),39.8,–,–,–,–,–
CC(C(=O)N[C@H]1CC(=O)OC1O)n1c(=O)c(NC(=O)c2ccc3ccccc3c2)cn(C)c1=O (some centres undefined),501,7940,–,–,–,reversible inhibition call (jump dilution) [11]: Active
Cc1cc(Nc2ccc3ccccc3c2)ccc1C(=O)Nc1cn(C(C)C)c(=O)n(CC(=O)N[C@H]2CC(=O)OC2O)c1=O (some centres undefined),–,–,3.5,72,66,solubility [4]: 51000 µM; remaining at 2191.5 h [7]: 85%; CL [9]: 3.9 uL/min/10^6 cells
C[C@@H](C(=O)N[C@H]1CC(=O)OC1O)N1C(=O)NC(NC(=O)c2ccc3ccccc3c2)C1=O (some centres undefined),1000 to 10000,1260 to 10000,–,–,–,–
CC(C)[C@H](NC(=O)c1ccc2ccccc2c1)c1ccc(C(=O)N[C@H]2CC(=O)OC2O)cn1 (some centres undefined),1260,> 10000,–,–,–,–
CC(C)N(NC(=O)c1nccc2ccccc12)C(=O)[C@@H]1CCCC[C@H]1C(=O)N[C@H]1CC(=O)OC1O (some centres undefined),–,–,–,–,–,reversible inhibition call (jump dilution) [11]: Active
CC(C)N(NC(=O)c1ccc2ccccc2c1)C(=O)[C@@H]1CCCC[C@H]1C(=O)N[C@H]1CC(=O)OC1O (some centres undefined),–,–,–,–,–,reversible inhibition call (jump dilution) [11]: Active
C[C@@H](C(=O)N[C@H]1CC(=O)O[C@@H]1O)N1C(=O)CCC(NC(=O)c2ccc3ccccc3c2)C1=O (some centres undefined),–,–,–,–,–,pseudo-irreversible inhibition (qualitative call) [12]: Active
CC(C)n1cc(NC(=O)c2ccc(Nc3ccc4ccccc4c3)cc2)c(=O)n(CC(=O)N[C@H]2CC(=O)OC2O)c1=O (some centres undefined),–,–,3.2,52,140,IC50 ([1]; read-out: IC50): 21 nM; solubility [4]: 36000 µM; remaining at 2191.5 h [7]: 82%; CL [8]: < 0.82 uL/min/mg protein; Activity [10]: Toxic
CC(C)n1cc(NC(=O)c2ccc(Nc3ccc4ccccc4c3)cc2)c(=O)n(C2(C(=O)N[C@H]3CC(=O)OC3O)CC2)c1=O (some centres undefined),–,–,3.5,66,23,solubility [4]: 31000 µM; remaining at 2191.5 h [7]: 99%; CL [8]: < 0.82 uL/min/mg protein; CL [9]: 2.1 uL/min/10^6 cells
C[C@@H](C(=O)N[C@H]1CC(=O)OC1O)N1C(=O)CCC(NC(=O)c2ccc3ccccc3c2)C1=O (some centres undefined),1000 to 10000,1260 to 10000,–,–,–,–
CC(C)[C@H](NC(=O)c1ccc2ccccc2c1)C(=O)N1C2CCC(O)(CC2)C1C(=O)N[C@H]1CC(=O)OC1O (some centres undefined),15.8,100,–,–,–,–
C[C@@H](C(=O)N[C@H]1CC(=O)OC1O)N1C(=O)C[C@H](NC(=O)c2ccc3ccccc3c2)C1=O (some centres undefined),–,–,–,–,–,pseudo-irreversible inhibition (qualitative call) [12]: Active
O=C1C[C@H](NC(=O)[C@@H]2C[C@@H]3CN2C(=O)[C@@H](NC(=O)c2ccc4ccccc4c2)CCCCO3)C(O)O1 (some centres undefined),5010,> 10000,–,–,–,–
O=C1C[C@H](NC(=O)[C@@H]2CC[C@@H]3CCCC[C@H](NC(=O)c4nccc5ccccc45)C(=O)N32)C(O)O1 (some centres undefined),–,–,–,–,–,pseudo-irreversible inhibition (qualitative call) [12]: Active
Cc1cc(Nc2ccc3ccccc3c2)ccc1C(=O)Nc1cn(C(C)C)c(=O)n(C2(C(=O)N[C@H]3CC(=O)OC(O)C3)CC2)c1=O (some centres undefined),–,–,3.4,63,360,remaining at 2016 h [13]: 88%; CL [8]: 3.5 uL/min/mg protein; Activity [10]: Non-Toxic
CCC(C(=O)N[C@H]1CC(=O)OC(O)C1)n1c(=O)c(NC(=O)c2ccc(Nc3ccc4ccccc4c3)cc2C)cn(C(C)C)c1=O (some centres undefined),–,–,3.8,42,210,remaining at 2191.5 h [7]: 84%; CL [8]: 2.9 uL/min/mg protein; CL [9]: 13 uL/min/10^6 cells
CC(C)[C@H](NC(=O)[C@H](Cc1ccc(O)cc1)NC(=O)OCc1ccccc1)C(=O)N[C@@H](C)C(=O)N[C@@H](CC(=O)O)C(=O)CF,–,–,–,–,–,pseudo-irreversible inhibition (qualitative call) [12]: Active

# Source: ChEMBL document CHEMBL4177758, “Rational Drug Design of Topically Administered Caspase 1 Inhibitors for the Treatment of Inflammatory Acne” (J Med Chem, 2018)
